# Results reported in PubChem BioAssay AID489030 (Sanford-Burnham Center for Chemical Genomics, 2010).
# Hit rate of the full screen: of about 330,000 compounds, about 2,400 (0.73%) were called active. The sample as a whole holds a higher share of actives than the screen did. Unmarked numbers belong to inactive results. Rule for the calls: active = inhibition of at least 40% at 20 µM; inactive = the rest.
# Target: Apoptotic protease-activating factor 1 (Homo sapiens) (UniProt O14727)
# Experiment: inhibitors of human Apaf-1 apoptosome, primary screen, biochemical, DEVD-Rh110 fluorescence, uHTS (AID 489030);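 note: plate controls were DMSO wells for no effect and DEVD-CHO caspase inhibitor wells for full effect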
# Settings: reconstituted apoptosome caspase-3 activity, at 20 µM, active compounds read high
# Method in brief: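 Material: biochemical Apaf-1 apoptosome reconstitution. Medium: Hepes buffer, pH 7.5. Also added: cytochrome c activation, bis-DEVD rhodamine 110 substrate. Timing: 30 min compound preincubation, 50 min activation, room temperature. Measured by: rhodamine 110 fluorescence at Ex 480/Em 540 nm.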
# Chain of Apoptotic protease-activating factor 1 (Homo sapiens) (O14727 whole entry, looked up): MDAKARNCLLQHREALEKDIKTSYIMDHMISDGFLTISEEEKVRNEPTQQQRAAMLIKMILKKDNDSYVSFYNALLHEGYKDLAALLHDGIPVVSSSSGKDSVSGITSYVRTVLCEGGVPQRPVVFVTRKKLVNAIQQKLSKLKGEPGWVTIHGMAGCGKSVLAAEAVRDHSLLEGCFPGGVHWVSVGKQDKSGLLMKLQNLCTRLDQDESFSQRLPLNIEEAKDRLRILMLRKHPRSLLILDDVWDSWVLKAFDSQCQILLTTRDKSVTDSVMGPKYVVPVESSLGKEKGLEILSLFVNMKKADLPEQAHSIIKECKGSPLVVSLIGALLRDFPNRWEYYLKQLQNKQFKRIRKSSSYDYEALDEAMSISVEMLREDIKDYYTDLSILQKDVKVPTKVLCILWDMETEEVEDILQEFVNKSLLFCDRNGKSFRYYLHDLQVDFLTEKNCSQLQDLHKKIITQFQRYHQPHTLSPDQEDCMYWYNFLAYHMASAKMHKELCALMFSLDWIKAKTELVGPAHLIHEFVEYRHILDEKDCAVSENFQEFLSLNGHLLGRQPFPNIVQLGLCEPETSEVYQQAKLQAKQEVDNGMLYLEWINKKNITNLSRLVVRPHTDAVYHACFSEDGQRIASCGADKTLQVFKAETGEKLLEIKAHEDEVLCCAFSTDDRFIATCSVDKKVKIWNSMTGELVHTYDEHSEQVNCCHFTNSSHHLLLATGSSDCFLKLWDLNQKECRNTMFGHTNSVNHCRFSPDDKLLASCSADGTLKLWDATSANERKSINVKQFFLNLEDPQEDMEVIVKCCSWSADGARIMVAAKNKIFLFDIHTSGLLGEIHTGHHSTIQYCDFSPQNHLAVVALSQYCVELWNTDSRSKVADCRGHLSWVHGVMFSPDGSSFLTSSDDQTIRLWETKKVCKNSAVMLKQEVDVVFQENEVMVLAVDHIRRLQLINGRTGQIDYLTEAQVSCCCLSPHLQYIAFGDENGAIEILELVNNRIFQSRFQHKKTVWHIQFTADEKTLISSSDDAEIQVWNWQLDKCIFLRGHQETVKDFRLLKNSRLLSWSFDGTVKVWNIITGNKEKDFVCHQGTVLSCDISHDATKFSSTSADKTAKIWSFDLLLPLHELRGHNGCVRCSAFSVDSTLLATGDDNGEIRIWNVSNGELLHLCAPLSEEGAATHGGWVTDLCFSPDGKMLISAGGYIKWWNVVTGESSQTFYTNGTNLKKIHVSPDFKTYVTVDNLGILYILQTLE
row,SMILES,inhibition
1,CCCCc1nnc(NC(=O)CSc2nc(N)cc(=O)[nH]2)s1,20.3%
2,N#Cc1c(N2CCCCC2)nc(N)c2c(N)nc(SCC(=O)O)cc12,96% (active)
3,COc1ccccc1N=C1SC(C)CN1C(=O)C1CCC1 (configuration not stated),3.12%
4,CN(C)CCCN(Cc1cc2cc3c(cc2[nH]c1=O)OCCO3)C(=O)NC1CCCCC1,2.55%
5,O=C(NCCCN1CCOCC1)c1ccccc1NS(=O)(=O)c1ccc(F)cc1,-4.73%
6,Cc1nn(C)cc1N1C(=O)c2cccc3c(N)ccc(c23)C1=O,12.4%
7,COC1=C(N2CCOCC2)C(=O)c2ccccc2C1=O,65.8% (active)
8,Oc1cc(O)c2c(c1)OC(c1ccc(O)c(O)c1)C(O)C2 (configuration not stated),-2.63%
9,O=C(CO/N=C/c1ccccc1OC(F)F)NC1CCCC1,0.277%
10,CCOC(=O)N1CCC(NC(=O)CCc2cn(C)c3ccccc23)CC1,0.184%
11,COc1ccc2sc(-c3ccccc3OC)c(-c3ccc(OCCN4CCCC4)cc3)c2c1,73.4% (active)
12,CCCC[C@@H]1CN=C(N)N1CCCC,8.23%
13,COC(=O)C[n+]1cccc2ccccc21,-1.6%
14,CC(C)CC(=O)N1CCN(Cc2ccccc2Br)CC1,8.5%
15,CC(C)Oc1ccc(Cc2n[nH]c(=S)n2Cc2ccccc2)cc1Cl,-15.3%
16,CCCCOc1ccc(NC(=O)CSCC(=O)OCC)cc1,-4.3%
17,CC(=O)n1c(C=Nc2ccccc2)c(O)c2ccccc21,5.41%
18,CNC(=O)NC(=O)CSc1nnc(-c2ccc(F)cc2)n1CC1CCCO1 (configuration not stated),-8.1%
19,NC(N)=N/N=C/c1ccc(OCc2ccc(Cl)cc2Cl)cc1,65.5% (active)
20,O=C1C(Cl)=C(N2CCOCC2)C(=O)N1c1ccccc1,-17.1%
21,CN(C(=O)CN1C(=O)CCSc2ccc(S(=O)(=O)N3CCCC3)cc21)c1ccccc1,-2.73%

row,SMILES,inhibition
1,CCCCCCCCCCOC(=O)Cn1c(COc2ccc(C)cc2)[n+](C)c2ccccc21,77.7% (active)
2,O=C(CC1N=C2c3ccccc3N=C(SCc3ccccc3Cl)N2C1=O)NCc1ccco1 (configuration not stated),21.1%
3,COc1ccc(-n2nnnc2SCC(=O)c2ccc(OC)c(OC)c2)cc1,1%
4,O=C(CN1CCCCCC1)Nc1c(Cl)cc(Cl)cc1Cl,-0.605%
5,CC(C)(C)CN1C(=O)C(=O)NC[C@H]1Cc1cccc2ccccc12,-2.41%
6,COc1ccc(NS(=O)(=O)c2ccc3oc(SCC(N)=O)nc3c2)cc1,4.33%
7,CC1CCc2[nH]c3ccc(C(=O)N(C)CC(=O)Nc4cccc(F)c4)cc3c2C1 (configuration not stated),20.4%
8,CCC(CO)Oc1cc(NC(=O)c2cccc(F)c2)c2ncn(C(C)C)c2c1 (configuration not stated),17.6%
9,C/C(=N\NC(=O)CSc1nc2ccccc2c(=O)n1-c1ccccc1C)c1cccs1,19.1%
10,O=c1cc(N2CCCCC2)c(-c2ccccc2)nn1Cc1cccc(F)c1,44% (active)
11,CCOc1ccc(Br)cc1S(=O)(=O)Nc1ccc(S(=O)(=O)Nc2cc(C)on2)cc1,9.47%
12,Cc1nnc(Sc2nc3c(c(=O)[nH]c(=O)n3C)n2Cc2ccccc2)s1,21%
13,Cc1occc1C(=O)N/N=C/c1ccc(-c2cccc([N+](=O)[O-])c2)o1,10.6%
14,CCCCN(CCCC)CCC(O)c1cc2c(Cl)cc(Cl)cc2c2cc(C(F)(F)F)ccc12 (configuration not stated),48.9% (active)
15,CCOC(=O)N1CCC(=NNC(N)=O)CC1,1.89%
16,COC(=O)Cc1csc(/N=C/c2c(O)n(-c3cccc(C(F)(F)F)c3)c(=O)c3ccccc23)n1,-1.6%
17,CC(C)n1cnc2c(NCc3ccccc3)cc(OCC3CCN(C)CC3)cc21,96.4% (active)
18,O=C(NCc1ccccn1)c1ccc2nc(-c3ccco3)c(-c3ccco3)nc2c1,60.6% (active)
19,Cc1cnc(NC(=O)c2ccccn2)s1,-31.2%
20,CCCNC(=O)OC[C@H]1O[C@H](CCO/N=C/[C@@H](NS(=O)(=O)c2ccc(C)cc2)[C@H](C)/C=C/CC(=O)OC)C=C[C@@H]1Oc1ccc(OC)cc1,9.15%
21,CCOc1c(Br)cc(/C=C2\C(=O)N(CCC#N)N=C2C)cc1OC,75.9% (active)
